Laboratory results from PubChem BioAssay.
Activity calls are given as the source filed them.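 The calls were made as follows, unless noted: active = NADPH fluorescence slope more negative than the mean of all samples by about 3 SD, 99.7% confidence; inactive = the rest.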

What was measured:
[1] = inhibitors of TNFa-induced NFkB p65 translocation, primary screen, imaging, HUVEC, MLSMR starter and 10KST1 sets (AID 438;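 active = inhibition above 20% together with a positive visual image hit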;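 also: compound added about 3h40 before a 20 min TNFalpha stimulation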;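 as to inhibition: signal is the nuclear over cytoplasmic p65 intensity ratio per well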); conditions: HUVEC TNFa-induced p65 nuclear translocation; cell count: measured here: nuclei count (cytotoxicity indicator), at 2.08 µM; inhibition: at 2 µM, stronger effect = higher value, 0% TNFa-plus-vehicle, 100% no-TNFa wells
[2] = inhibitors of E-selectin induction by TNFa, primary screen, imaging, HUVEC, immunofluorescence, MLSMR starter and 10KST1 sets (AID 487;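 active = visually confirmed hit in the image check and inhibition above 20%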;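 as to inhibition: signal is fraction of cell area covered by stained E-selectin grains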;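 as to nuclei count: 100% = median nuclei count of all wells on the same plate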); conditions: HUVEC TNFalpha-induced E-selectin immunofluorescence imaging, at 2 µM; inhibition: stronger effect = higher value; nuclei count: measured here: cell number, toxicity
[3] = DUSP6 inhibitors restoring Erk phosphorylation by chemical complementation, primary imaging in DUSP6-transfected HeLa (AID 609;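 active = compounds giving at least 50% inhibition in the cell-based MKP-3 phosphatase rescue imaging test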;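 as to inhibition: phospho-Erk level distribution per well compared with pooled transfected vehicle control wells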); conditions: HeLa MKP-3 transfected, phospho-Erk imaging KS statistic, at 10 µM, cells stimulated with TPA for 15 min
[4] = target: Dual specificity protein phosphatase 6 (Homo sapiens) (UniProt Q16828); test: as above; conditions: HeLa MKP-3 transfected, phospho-Erk imaging KS statistic; at 10 µM; stronger effect = higher value; cells stimulated with TPA for 15 min
[5] = target: Voltage-gated potassium channel subunit beta-2 (Rattus norvegicus) (UniProt P62483); test: KvBeta enzyme negative modulators, primary screen, biochemical, NADPH fluorescence (AID 622;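 active = fluorescence slope higher than the sample average by over 3 SD, cut at about -0.22 in these data, passing the limit was not always enough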;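 also: slope of raw intensity against log time taken from 70 to 1610 s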); conditions: recombinant KvBeta, 4-cyanobenzaldehyde reduction, at 10 µM, stronger effect = higher value
[6] = target: Voltage-gated potassium channel subunit beta-2 (Rattus norvegicus) (UniProt P62483); test: KvBeta positive modulators, primary screen, biochemical, NADPH fluorescence (AID 623); conditions: Recombinant KvBeta, NADPH fluorescence decrease slope, 10 min; at 10 µM; stronger effect = lower value;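 also: fluorescence intensity change per second fitted from 20 to 320 s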
[7] = target: Alpha-2C adrenergic receptor (Homo sapiens) (UniProt P18825); test: modulators of alpha2C/GIRK thallium flux, primary screen, cell-based, HEK293 alpha2C/GIRK1/2 (AID 624;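 active = fluorescence slope after compound addition differing from the mean of all screened samples at 99.7% confidence, in either direction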;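 also: slope of fluorescence ratio to pre-addition baseline per second over 15 to 24 s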); conditions: thallium flux BTC fluorescence, at 10 µM, actives lie on both sides
[8] = inhibitors of larval lipid processing in zebrafish, primary screen, whole organism, PED6 fluorescence, gall bladder and intestine (AID 686;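 active = a full or partial loss of lipid-probe fluorescence in the fish gall bladder, intestine or both, judged by eye; inactive = no fluorescence loss, or compound toxic to the fish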;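 also: larvae 5 to 7 days old with five fish per well; signal comes from phospholipase A2 cleavage of quenched PED6 carried via bile; overnight exposure to compound and PED6 before scoring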); conditions: Zebrafish larvae PED6 lipid processing, fluorescence scoring; screened at 20 µM (by protocol)
In short: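 Also added: quenched phospholipase substrate PED6, 100 nM final, ingested by larvae; System: zebrafish larvae, 5-7 d; Quantity: 5 larvae per well; Compound: 20 µM single dose; Schedule: overnight compound and PED6 incubation; Read-out: visual per-well fluorescence inhibition score; Measured by: By-eye fluorescence microscopy; Medium: E3.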

[9] = inhibitors of Chlamydomonas gravitaxis, primary screen, whole organism, Chlamydomonas reinhardtii, WT vs cilia-less mutant, absorbance, 96-well (AID 463189;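 active = inhibition at or above 50% relative to wild type and mutant plate controls; inactive = inhibition below 50%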;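 also: 0% = wild type cc124 cells in DMSO and 100% = ciliumless bld1 mutant cells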); conditions: OD600 absorbance, 2 days, at 10 µM, stronger effect = higher value
[10] = measured here: cell density z-score
[11] = measured here: nuclear c-Myc green intensity z-score
[12] = measured here: nuclear pErk red intensity z-score, stronger effect = higher value

Chain of Voltage-gated potassium channel subunit beta-2 (Rattus norvegicus) (P62483 whole entry, looked up): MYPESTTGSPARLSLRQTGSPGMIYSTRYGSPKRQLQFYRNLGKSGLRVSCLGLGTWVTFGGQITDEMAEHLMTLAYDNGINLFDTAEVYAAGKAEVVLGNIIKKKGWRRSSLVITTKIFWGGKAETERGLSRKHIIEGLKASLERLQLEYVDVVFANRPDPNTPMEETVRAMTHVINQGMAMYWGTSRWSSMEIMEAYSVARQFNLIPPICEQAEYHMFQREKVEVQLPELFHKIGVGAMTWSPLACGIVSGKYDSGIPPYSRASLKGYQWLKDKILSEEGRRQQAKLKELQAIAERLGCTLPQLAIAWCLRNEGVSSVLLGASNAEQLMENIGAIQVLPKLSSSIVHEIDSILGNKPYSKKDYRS
Chain of Dual specificity protein phosphatase 6 (Homo sapiens) (Q16828 whole entry, looked up): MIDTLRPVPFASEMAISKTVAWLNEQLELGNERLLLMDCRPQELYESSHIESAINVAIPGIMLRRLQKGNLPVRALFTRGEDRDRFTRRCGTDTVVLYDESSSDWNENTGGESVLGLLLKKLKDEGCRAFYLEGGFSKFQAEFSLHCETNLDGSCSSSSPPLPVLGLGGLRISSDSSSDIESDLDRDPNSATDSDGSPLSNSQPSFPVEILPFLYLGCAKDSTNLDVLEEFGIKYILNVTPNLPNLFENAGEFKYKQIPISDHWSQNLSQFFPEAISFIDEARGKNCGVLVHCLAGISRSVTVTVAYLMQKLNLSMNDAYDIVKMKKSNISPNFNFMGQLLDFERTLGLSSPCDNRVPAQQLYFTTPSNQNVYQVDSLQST
Chain of Alpha-2C adrenergic receptor (Homo sapiens) (P18825 whole entry, looked up): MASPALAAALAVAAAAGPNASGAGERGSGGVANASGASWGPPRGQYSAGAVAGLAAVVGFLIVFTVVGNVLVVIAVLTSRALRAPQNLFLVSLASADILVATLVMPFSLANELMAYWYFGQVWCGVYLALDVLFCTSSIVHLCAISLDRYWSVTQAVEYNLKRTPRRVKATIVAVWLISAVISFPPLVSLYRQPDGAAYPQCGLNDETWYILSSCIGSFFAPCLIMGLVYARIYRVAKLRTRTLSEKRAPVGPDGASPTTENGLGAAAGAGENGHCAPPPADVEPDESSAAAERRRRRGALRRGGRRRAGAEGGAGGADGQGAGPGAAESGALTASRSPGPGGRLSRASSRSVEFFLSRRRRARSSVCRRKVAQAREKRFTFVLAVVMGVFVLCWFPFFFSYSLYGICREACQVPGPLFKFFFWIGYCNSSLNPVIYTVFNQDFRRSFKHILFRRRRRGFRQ

| SMILES | cell count [1] | inhibition [1] | inhibition [2] | nuclei count [2] | z-score [3, 10] | z-score [3, 11] | z-score [3, 12] | inhibition [4] | fluorescence slope [5] | NADPH fluorescence slope [6] | slope [7] | outcome [8] | inhibition [9] |
| --- | --- | --- | --- | --- | --- | --- | --- | --- | --- | --- | --- | --- | --- |
| N#CCCSCc1ccc(OCC(=O)O)cc1 | 547 | -22.2% (inactive) | -141% (inactive) | 138% | 0.922 | -1.08 | 0.0284 | 5.95% (inactive) | -0.488 (inactive) | -9.2e-05 (inactive) | 0.00635 (inactive) | inactive | 2.45% (inactive) |
| CC(C)(C)C1=Nn2c(nnc2-c2ccccn2)SC1 | 537 | -5.5% (inactive) | -200% (inactive) | 165% | 1.25 | 0.795 | -0.0968 | -2.47% (inactive) | -0.417 (inactive) | -0.000136 (inactive) | 0.00561 (inactive) | inactive | -9.77% (inactive) |
| Clc1ccc(-c2nnc3sc(Cc4cccs4)nn23)c(Cl)c1 | 664 | 0.3% (inactive) | -136% (inactive) | 169% | 0.203 | 0.587 | -0.53 | -9.66% (inactive) | -0.43 (inactive) | -0.00015 (inactive) | 0.00477 (inactive) | inactive | 37.7% (inactive) |
| COc1ccccc1N1C(=O)C2ON(c3ccccc3)C(c3ccc(N(C)C)cc3)C2C1=O (stereo unspecified) | 575 | -8.3% (inactive) | -66.7% (inactive) | 170% | -2.24 | 0.301 | 1.93 | -15% (inactive) | -0.503 (inactive) | -3e-05 (inactive) | 0.00352 (inactive) | inactive | 9.55% (inactive) |
| CCCOc1ccc(Cc2nn[nH]n2)cc1 | 665 | -9.9% (inactive) | -18.7% (inactive) | 154% | -1.6 | 0.733 | 2.09 | -3.95% (inactive) | -0.396 (inactive) | -5.5e-05 (inactive) | 0.00599 (inactive) | inactive | -6.39% (inactive) |
| Cc1ccccc1OCC(O)Cn1c(N2CCN(c3ccccc3)CC2)nc2c1c(=O)[nH]c(=O)n2C (stereo unspecified) | 519 | -0.6% (inactive) | -227% (inactive) | 134% | -0.379 | -1.18 | 0.818 | 8.76% (inactive) | -0.537 (inactive) | -3.2e-05 (inactive) | 0.00634 (inactive) | inactive | 22.7% (inactive) |
| CC(C)Cc1[nH]c(=O)c(C#N)c2c1CCCC2 | 623 | 1.3% (inactive) | 2.8% (inactive) | 155% | -1.11 | 0.566 | 0.412 | 5.65% (inactive) | -0.318 (inactive) | -9.4e-06 (inactive) | 0.00948 (inactive) | inactive | 16.6% (inactive) |
| O=C1c2ccccc2C(=O)C1c1ccc2ccccc2n1 | 336 | -17.4% (inactive) | -56% (inactive) | 109% | -0.111 | -0.223 | 0.575 | -7.28% (inactive) | -0.43 (inactive) | -2.4e-05 (inactive) | 0.00379 (inactive) | inactive | -14.2% (inactive) |
| CC(=O)N1CCN(c2nc(CC(C)C)c3c(c2C#N)CCC3)CC1 | 524 | 0.5% (inactive) | -100% (inactive) | 145% | -0.27 | -0.142 | -0.203 | 5.26% (inactive) | -0.477 (inactive) | -4.8e-05 (inactive) | 0.00485 (inactive) | inactive | -18% (inactive) |
| CN1C(=O)NC(NC(=O)c2ccco2)(C(F)(F)F)C1=O (stereo unspecified) | 489 | -3.4% (inactive) | -78% (inactive) | 116% | -0.0785 | -0.489 | 0.527 | 3.5% (inactive) | -0.504 (inactive) | -6e-05 (inactive) | 0.00753 (inactive) | inactive | -10.1% (inactive) |
| O=C(c1coc(=O)c(Br)c1)N1CCCc2ccccc21 | 384 | -0.8% (inactive) | -39.7% (inactive) | 134% | -0.336 | -1.15 | 0.12 | 3.42% (inactive) | -0.437 (inactive) | -8e-05 (inactive) | 0.00466 (inactive) | inactive | 36.5% (inactive) |
| CN1CCN(c2nc(C(N)=O)cc(-c3ccccc3)n2)CC1 | 400 | -6.4% (inactive) | 14% (inactive) | 98.8% | 1.22 | -2.25 | 0.112 | 7.83% (inactive) | -0.498 (inactive) | -3.9e-05 (inactive) | 0.00569 (inactive) | inactive | 18.8% (inactive) |
| CSCCC(CO)NC(=O)OCc1ccccc1 (stereo unspecified) | 562 | -15% (inactive) | -130% (inactive) | 142% | 1.72 | -0.612 | -0.962 | 3.97% (inactive) | -0.503 (inactive) | -8.5e-05 (inactive) | 0.00774 (inactive) | inactive | 2.98% (inactive) |
| C=CCOC(=O)C1=C(C)NC(SCC(=O)N(CC)CC)=C(C#N)C1c1ccco1 (stereo unspecified) | 361 | -9.9% (inactive) | -137% (inactive) | 153% | -0.539 | -0.441 | 0.117 | -5.89% (inactive) | -0.417 (inactive) | -1.8e-05 (inactive) | 0.00442 (inactive) | inactive; toxic | -0.086% (inactive) |
| CCOC(=O)c1cc2c(=O)n3cccc(C)c3nc2n(C)c1=N | 622 | -8.8% (inactive) | -51.9% (inactive) | 142% | 1.38 | -1.25 | -0.0406 | 6.04% (inactive) | -0.436 (inactive) | -8.5e-05 (inactive) | 0.00241 (inactive) | inactive | 119% (active) |
| Nc1ccc(Cl)cc1/C(=N/O)c1ccccc1 | 337 | -13.8% (inactive) | -23% (inactive) | 65.2% | 0.198 | 0.536 | -0.0149 | 1.75% (inactive) | -0.451 (inactive) | 9e-06 (inactive) | 0.00461 (inactive) | inactive | 16.2% (inactive) |
| COc1ccc(/C=N/n2cncn2)cc1CSc1ccccn1 | 302 | -17.2% (inactive) | -137% (inactive) | 114% | -0.741 | 0.803 | -0.342 | -2.29% (inactive) | -0.32 (inactive) | 9e-06 (inactive) | 0.00478 (inactive) | inactive | 27% (inactive) |
| O=S1CCCSC1c1cccnc1 (stereo unspecified) | 524 | -10.3% (inactive) | -190% (inactive) | 144% | 1.86 | -0.668 | -1.2 | 13.9% (inactive) | -0.507 (inactive) | -1.9e-05 (inactive) | 0.00681 (inactive) | inactive | 2.49% (inactive) |
| N#CC1=C(C=Nc2ccccc2O)CCC1 | 643 | -12.1% (inactive) | -13.8% (inactive) | 163% | -1.7 | -0.376 | 2.01 | -8.95% (inactive) | -0.416 (inactive) | -6.1e-05 (inactive) | 0.00456 (inactive) | inactive | 11.8% (inactive) |
| Oc1ccc(Br)cc1CNn1cnnc1 | 501 | -5.8% (inactive) | -3.9% (inactive) | 122% | -0.232 | 1.89 | 1.27 | -1.75% (inactive) | -0.454 (inactive) | -2.5e-06 (inactive) | 0.0058 (inactive) | inactive | 16.1% (inactive) |
| Cn1c(OCc2ccco2)nc2c1c(=O)n(Cc1ccc(Cl)c(Cl)c1)c(=O)n2C | 642 | -4.4% (inactive) | 12.6% (inactive) | 136% | 1.05 | 0.078 | -0.436 | 0.671% (inactive) | -0.521 (inactive) | -4.1e-05 (inactive) | 0.00511 (inactive) | inactive | -1.38% (inactive) |
| O=C(NCCOCCOCCNC(=O)c1cccnc1)c1cccnc1 | 490 | 0.8% (inactive) | -165% (inactive) | 151% | -2.67 | -0.0249 | -0.654 | 34.8% (inactive) | -0.514 (inactive) | -7.5e-05 (inactive) | 0.00454 (inactive) | inactive | -5.31% (inactive) |
| COC(=O)c1ccc(=O)n(Cc2ccco2)c1 | 300 | -2.7% (inactive) | -70.6% (inactive) | 107% | -1.23 | 1.62 | -0.83 | -6.48% (inactive) | -0.404 (inactive) | -1.8e-06 (inactive) | 0.00511 (inactive) | inactive | -14.2% (inactive) |
| COc1ccc(OC)c(C2/C(=C(/O)c3ccc(C)cc3)C(=O)C(=O)N2Cc2ccco2)c1 (stereo unspecified) | 561 | -1.8% (inactive) | -18.5% (inactive) | 143% | 1.28 | 0.438 | 0.373 | -7.86% (inactive) | -0.568 (inactive) | -1.3e-05 (inactive) | 0.00557 (inactive) | inactive | -7.49% (inactive) |
| COc1ccc(/C(O)=C2\C(=O)C(=O)N(c3cc(C)on3)C2c2cccc(OC)c2OC)cc1C (stereo unspecified) | 531 | -1.2% (inactive) | -148% (inactive) | 129% | -0.589 | 1.28 | 0.634 | 1.75% (inactive) | -0.5 (inactive) | -2.6e-05 (inactive) | 0.00468 (inactive) | inactive | -15.3% (inactive) |
| CC(=O)c1cc(C#N)c(SCC(=O)C(C)(C)C)nc1C | 620 | -22.5% (inactive) | 43.4% (inactive) | 103% | -0.699 | -0.489 | -0.711 | -3.95% (inactive) | -0.462 (inactive) | -1.9e-05 (inactive) | 0.00715 (inactive) | inactive | 42.5% (inactive) |
| CC1CC(C(F)(F)F)n2ncnc2N1 (stereo unspecified) | 503 | -3.5% (inactive) | -41.5% (inactive) | 134% | -0.241 | 0.0915 | -0.288 | 13.2% (inactive) | -0.523 (inactive) | -4.4e-05 (inactive) | 0.00582 (inactive) | inactive | 39.7% (inactive) |
